Reference: publication PMC3983135 (Bioconjugate Chemistry, 2014)
Several values for one entry are separate records, joined by “and”; a condition that tells them apart may be missing. Equal values may be shown once.

Assay: CRRL conjugation kinetics of BQ with methoxyamine by UV–vis spectroscopy
Format: physicochemical
Conditions: PBS, room temperature
Outline: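 BQ (200 μM) was reacted with excess methoxyamine (100 mM and other concentrations) in Dulbecco's PBS at room temperature. Readings were taken in quartz cells, starting immediately after mixing. Repeated UV-vis spectra tracked BQ at 248 nm and QO at 320 nm. Both traces were fitted to pseudo-first-order exponentials to give k′, and the slope of k′ versus [methoxyamine] gave the second-order rate constant.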

SMILES: O=C1C=CC(=O)C=C1 [BQ, benzoquinone]
- pseudo-first-order k′ of conversion of BQ to QO (BQ 200 μM, methoxyamine 100 mM, UV–vis (248 and 320 nm)): 4.2 × 10^–3 s^–1
- second-order rate constant k for CRRL conjugation (BQ with CH3ONH2 to QO) (from plot of k′ versus [methoxyamine], UV–vis): 3.4 × 10^–2 (±6.5 × 10^–4) M^–1s^–1 and 3.41 × 10^–2 (±6.5 × 10^–4) M^–1s^–1
